Test results reported in ChEMBL document CHEMBL2321760, “Design, synthesis, and biological evaluation of a series of benzo[de][1,7]naphthyridin-7(8H)-ones bearing a functionalized longer chain appendage as novel PARP1 inhibitors” (J Med Chem, 2013).

Tested on: not listed separately
Assay: Cytotoxicity against Chinese hamster V79 cells expressing wild type BRCA2 assessed as growth inhibition
Type: cell-based, Cricetulus griseus
Conditions: not given
Method in brief: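 V79 (wild-type Chinese hamster lung fibroblasts) grown in RPMI-1640 with 10% FBS, 37 °C, 5% CO2. Six concentrations per test. CC50 is the concentration reducing proliferation and growth by 50%, calculated by Logit method from at least three independent tests.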

O=C1NCC2c3c(cccc31)CCN2C(=O)c1cc(Cc2n[nH]c(=O)c3c2CCCC3)ccc1F (configuration not stated) and Cc1c(Cc2ccc(F)c(C(=O)N3CCc4cccc5c4C3CNC5=O)c2)n[nH]c(=O)c1C (configuration not stated) cannot be ordered by CC50: greater than 10 µM for the first, greater than 10 µM for the second.

O=C(c1cc(Cc2n[nH]c(=O)c3ccccc23)ccc1F)N1CCc2cccc3c2C1CNC3 (configuration not stated) and O=C1CC2c3c(cccc3N1)CCN2C(=O)c1cc(Cc2n[nH]c(=O)c3ccccc23)ccc1F (configuration not stated) cannot be ordered by CC50: greater than 10 µM for the first, greater than 10 µM for the second.

O=C(c1cc(Cc2n[nH]c(=O)c3ccccc23)ccc1F)N1CCN(C(=O)C2CC2)CC1 [OLAPARIB] and O=C(c1cc(Cc2n[nH]c(=O)c3ccccc23)ccc1F)N1Cc2cccc3c2C(C1)NCC3 (configuration not stated) cannot be ordered by CC50: greater than 10 µM for the first, greater than 10 µM for the second.

NC1CC2c3c(cccc31)CCN2C(=O)c1cc(Cc2n[nH]c(=O)c3ccccc23)ccc1F (configuration not stated) and O=C(c1cc(Cc2n[nH]c(=O)c3ccccc23)ccc1F)N1CCc2cccc3c2C1CC3O (configuration not stated) cannot be ordered by CC50: greater than 10 µM for the first, greater than 10 µM for the second.

Molecule O=C(N[C@@H]1C[C@@H](O)c2ccccc21)c1cc(Cc2n[nH]c(=O)c3ccccc23)ccc1F (relative stereo) has a CC50 of 4.26 µM.

Tested on: not listed separately
Assay: Cytotoxicity against Chinese hamster BRCA2-deficient VC8 cells assessed as growth inhibition
Type: cell-based
Conditions: Cricetulus griseus, V-C8
Method in brief: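 V-C8 (BRCA2-deficient Chinese hamster lung fibroblasts) grown in F12 with 10% FBS, 37 °C, 5% CO2. Six concentrations per test. CC50 is the concentration reducing proliferation and growth by 50%, calculated by Logit method from at least three independent tests.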

Going from O=C1NCC2c3c(cccc31)CCN2C(=O)c1cc(Cc2n[nH]c(=O)c3c2CCCC3)ccc1F (configuration not stated) to Cc1c(Cc2ccc(F)c(C(=O)N3CCc4cccc5c4C3CNC5=O)c2)n[nH]c(=O)c1C (configuration not stated), the CC50 rises from 0.114 µM to greater than 1 µM.

O=C(c1cc(Cc2n[nH]c(=O)c3ccccc23)ccc1F)N1CCc2cccc3c2C1CNC3 (configuration not stated) and O=C1CC2c3c(cccc3N1)CCN2C(=O)c1cc(Cc2n[nH]c(=O)c3ccccc23)ccc1F (configuration not stated) cannot be ordered by CC50: greater than 10 µM for the first, greater than 10 µM for the second.

Going from O=C(c1cc(Cc2n[nH]c(=O)c3ccccc23)ccc1F)N1CCN(C(=O)C2CC2)CC1 [OLAPARIB] to O=C(c1cc(Cc2n[nH]c(=O)c3ccccc23)ccc1F)N1Cc2cccc3c2C(C1)NCC3 (configuration not stated), the CC50 rises from 0.201 µM to 0.63 µM (3.1-fold).

NC1CC2c3c(cccc31)CCN2C(=O)c1cc(Cc2n[nH]c(=O)c3ccccc23)ccc1F (configuration not stated) and O=C(c1cc(Cc2n[nH]c(=O)c3ccccc23)ccc1F)N1CCc2cccc3c2C1CC3O (configuration not stated) cannot be ordered by CC50: greater than 10 µM for the first, greater than 10 µM for the second.

With O=C(N[C@@H]1C[C@@H](O)c2ccccc21)c1cc(Cc2n[nH]c(=O)c3ccccc23)ccc1F (relative stereo) the CC50 was 2.27 µM.

Tested on: not listed separately
Assay: Cytotoxicity against human BRCA1-deficient MDA-MB-436 cells assessed as growth inhibition
Type: cell-based
Conditions: not given
Method in brief: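 Proliferation assay in BRCA1-mutant human breast cancer MDA-MB-436 cells. Six concentrations per test. CC50 calculated by Logit method from at least three independent tests.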

Going from O=C(c1cc(Cc2n[nH]c(=O)c3ccccc23)ccc1F)N1CCN(C(=O)C2CC2)CC1 [OLAPARIB] to O=C(c1cc(Cc2n[nH]c(=O)c3ccccc23)ccc1F)N1Cc2cccc3c2C(C1)NCC3 (configuration not stated), the CC50 rises from 0.0432 µM to 0.556 µM (13-fold).

Molecule O=C(N[C@@H]1C[C@@H](O)c2ccccc21)c1cc(Cc2n[nH]c(=O)c3ccccc23)ccc1F (relative stereo) has a CC50 of 0.775 µM.

Tested on: SK-OV-3
Assay: Potentiation of temozolomide-induced cytotoxicity in human SKOV3 cells assessed as reduction in temozolomide IC50 at 0.5 uM after 7 days by sulforhodamine B assay
Type: functional
Conditions: not given
Method in brief: (§1)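 SKOV3 cells in DMEM with 10% FBS were given gradient concentrations of temozolomide, alone or with compound at 0.5 or 1.0 µM, for 7 days. Cytotoxicity read by sulforhodamine B. Temozolomide IC50 reported as mean ± SD, n=3.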

In the case of O=C(c1cc(Cc2n[nH]c(=O)c3ccccc23)ccc1F)N1CCN(C(=O)C2CC2)CC1 [OLAPARIB], the “fold change (FC)” value is reported as 9.6.

Tested on: SK-OV-3
Assay: Potentiation of temozolomide-induced cytotoxicity in human SKOV3 cells assessed as reduction in temozolomide IC50 at 1 uM after 7 days by sulforhodamine B assay
Type: functional
Conditions: not given
Method in brief: as §1

In the case of O=C(c1cc(Cc2n[nH]c(=O)c3ccccc23)ccc1F)N1CCN(C(=O)C2CC2)CC1 [OLAPARIB], the “fold change (FC)” value is reported as 10.4.

Tested on: not listed separately
Assay: Ratio of AZD2281 CC50 to compound CC50 for Chinese hamster BRCA2-deficient VC8 cells
Type: ADME, cell-based, Cricetulus griseus
Conditions: not given

In the case of O=C1NCC2c3c(cccc31)CCN2C(=O)c1cc(Cc2n[nH]c(=O)c3c2CCCC3)ccc1F (configuration not stated), the Ratio is reported as 2.

Biological target: Poly [ADP-ribose] polymerase 1 (Homo sapiens, UniProt P09874)
Sequence (P09874 whole entry): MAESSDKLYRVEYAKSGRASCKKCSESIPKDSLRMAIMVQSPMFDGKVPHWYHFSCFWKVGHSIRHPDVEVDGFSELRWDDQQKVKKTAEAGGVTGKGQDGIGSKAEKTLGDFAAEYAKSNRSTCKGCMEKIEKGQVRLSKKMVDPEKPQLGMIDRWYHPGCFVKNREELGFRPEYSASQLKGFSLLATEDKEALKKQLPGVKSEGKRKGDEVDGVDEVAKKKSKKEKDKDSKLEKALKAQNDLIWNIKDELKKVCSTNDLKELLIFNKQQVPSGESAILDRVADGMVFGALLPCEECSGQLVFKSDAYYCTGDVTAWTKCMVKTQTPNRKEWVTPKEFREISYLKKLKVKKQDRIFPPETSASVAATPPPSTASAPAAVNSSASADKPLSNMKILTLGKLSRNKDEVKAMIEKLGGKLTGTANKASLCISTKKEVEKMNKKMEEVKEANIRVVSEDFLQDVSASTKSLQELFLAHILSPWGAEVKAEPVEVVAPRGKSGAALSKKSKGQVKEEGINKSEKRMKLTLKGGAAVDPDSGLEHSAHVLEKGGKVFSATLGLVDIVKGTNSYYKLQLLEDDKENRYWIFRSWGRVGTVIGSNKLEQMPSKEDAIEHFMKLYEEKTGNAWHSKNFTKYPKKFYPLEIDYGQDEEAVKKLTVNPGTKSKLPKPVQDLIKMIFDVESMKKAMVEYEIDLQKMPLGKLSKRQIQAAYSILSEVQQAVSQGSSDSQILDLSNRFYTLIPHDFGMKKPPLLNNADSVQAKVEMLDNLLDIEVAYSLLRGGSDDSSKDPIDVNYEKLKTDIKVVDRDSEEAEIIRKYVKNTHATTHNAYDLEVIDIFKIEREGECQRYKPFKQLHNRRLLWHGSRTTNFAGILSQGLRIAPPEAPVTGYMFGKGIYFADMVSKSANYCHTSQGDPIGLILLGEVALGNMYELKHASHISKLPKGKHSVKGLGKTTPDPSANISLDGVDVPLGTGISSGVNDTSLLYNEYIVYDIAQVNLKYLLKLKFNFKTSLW
Assay: Inhibition of human recombinant PARP1 after 1 hr by ELISA
Conditions: not given

Compared with O=C1NCC2c3c(cccc31)CCN2C(=O)c1cc(Cc2n[nH]c(=O)c3c2CCCC3)ccc1F (configuration not stated), Cc1c(Cc2ccc(F)c(C(=O)N3CCc4cccc5c4C3CNC5=O)c2)n[nH]c(=O)c1C (configuration not stated) is 20-fold higher in IC50: 0.0018 µM for the first, 0.036 µM for the second.

First: O=C(c1cc(Cc2n[nH]c(=O)c3ccccc23)ccc1F)N1CCc2cccc3c2C1CNC3 (configuration not stated)
Second: O=C1CC2c3c(cccc3N1)CCN2C(=O)c1cc(Cc2n[nH]c(=O)c3ccccc23)ccc1F (configuration not stated)
The IC50 of the first is 2.5-fold lower: 0.156 µM for the first, 0.387 µM for the second.

NC1CC2c3c(cccc31)CCN2C(=O)c1cc(Cc2n[nH]c(=O)c3ccccc23)ccc1F (configuration not stated) and O=C(c1cc(Cc2n[nH]c(=O)c3ccccc23)ccc1F)N1CCc2cccc3c2C1CC3O (configuration not stated) are within 1.5-fold of each other in IC50: 0.0766 µM for the first, 0.0862 µM for the second.

Compared with O=C(N[C@@H]1C[C@@H](O)c2ccccc21)c1cc(Cc2n[nH]c(=O)c3ccccc23)ccc1F (relative stereo), O=C(c1cc(Cc2n[nH]c(=O)c3ccccc23)ccc1F)N1Cc2cccc3c2C(C1)NCC3 (configuration not stated) is 2.4-fold higher in IC50: 0.00057 µM for the first, 0.00139 µM for the second. The first is the more potent here.
